Screening results deposited in PubChem by several laboratories.
NLRP3 yeast inh: blocks the NALP3 inflammasome reconstituted in yeast. AID 2825. Yeast reconstituted NLRP3/ASC/caspase-1, beta-gal luminescence, 24 h. actives 0.39% (n = 330,000). inhibition, % at 10 µM;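 active means inhibition of 50% or more; inactive means inhibition below 50%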
CSC inhib: blocks cancer stem cells; inhibition, % at 7.5 µM; actives 1.1% (n = 300,000); cancer stem cell-like cells viability, luminescence; in the data active means inhibition above about 75%; inconclusive means no clear call, values can overlap the other calls; tested in HMLE shEcad cells
T cruzi repl: blocks replication of Trypanosoma cruzi. T. cruzi beta-gal in NIH3T3, luminescence, 90 h. inhibition, % (concentration not given with the values). actives 1.4% (n = 300,000);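 active means mean inhibition across valid replicates above about 55%, limit read from the data; inconclusive means mean below that limit but half or more replicates reach it; inactive means mean below it, under half of replicates reach it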;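 further: signal also drops with host cell toxicity which is not excluded here; higher percent means less beta-gal luminescence so fewer parasites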
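System – NIH/3T3 host cells with β-galactosidase reporter T. cruzi · Doses – single 50 nL compound addition per well in DMSO · Reagent – 5000 T. cruzi trypomastigotes/well · Medium – Low-serum DMEM with 2% FBS · Timing – ≥90 h infection period, 3 h prior cell attachment · Evaluation – parasite load inhibition, % · Technique – GalScreen luminescence, 60 min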
Beta apoptosis: beta cell apoptosis inhibition. INS-1E cytokine-induced death, ATP luminescence, 48 h; percent of positive-control rescue, neutral wells zero. protection from apoptosis, % (test concentration not listed). actives 0.8% (n = 300,000). AID 435005;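 active means Every replicate reaches about 75%, or at least half do and their mean reaches it too, limit read from the data; inconclusive means At least half of replicates reach the limit but their mean does not; inactive means Under half of replicates reach the limit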;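 further: higher means more ATP so stronger rescue from cytokine killing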
Calb FLC: C. albicans growth modulation with fluconazole. actives 0.57% (n = 300,000). growth inhibition, % (test concentration not listed). C. albicans CaCi-2 + fluconazole, Alamar Blue growth, 48 h;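 active means growth inhibition above about 58% in most replicates, limit read from the data, passing the limit was not always enough; inconclusive means exactly half the replicates above a set limit; inactive means most replicates below a set limit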;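 further: all wells also contain fluconazole at 8 µg/ml as a sub-toxic cotreatment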
Mdm2 MdmX PPI: inhibitors of human Mdm2/MdmX interaction | actives 3% (n = 330,000) | SaOS-2 split-luciferase Mdm2/MdmX complementation, luminescence | inhibition, % at 8 µM | O15151+Q00987;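 active means inhibition of at least 50% at 8 µM in the primary screen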
Target sequence (O15151 whole entry, looked up): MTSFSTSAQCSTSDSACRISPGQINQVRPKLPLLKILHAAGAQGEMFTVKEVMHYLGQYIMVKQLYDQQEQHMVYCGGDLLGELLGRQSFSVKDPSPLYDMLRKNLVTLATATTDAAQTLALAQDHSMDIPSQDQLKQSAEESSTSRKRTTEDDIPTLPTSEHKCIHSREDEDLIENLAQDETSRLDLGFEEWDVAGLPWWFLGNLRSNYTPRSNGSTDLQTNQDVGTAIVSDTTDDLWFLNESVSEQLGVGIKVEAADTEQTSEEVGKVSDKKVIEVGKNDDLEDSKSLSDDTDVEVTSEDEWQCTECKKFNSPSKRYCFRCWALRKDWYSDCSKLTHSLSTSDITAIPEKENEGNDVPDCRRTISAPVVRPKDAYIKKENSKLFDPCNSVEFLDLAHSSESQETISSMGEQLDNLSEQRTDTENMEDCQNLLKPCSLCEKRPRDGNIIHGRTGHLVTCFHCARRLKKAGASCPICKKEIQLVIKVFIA
Target sequence (Q00987 whole entry, looked up): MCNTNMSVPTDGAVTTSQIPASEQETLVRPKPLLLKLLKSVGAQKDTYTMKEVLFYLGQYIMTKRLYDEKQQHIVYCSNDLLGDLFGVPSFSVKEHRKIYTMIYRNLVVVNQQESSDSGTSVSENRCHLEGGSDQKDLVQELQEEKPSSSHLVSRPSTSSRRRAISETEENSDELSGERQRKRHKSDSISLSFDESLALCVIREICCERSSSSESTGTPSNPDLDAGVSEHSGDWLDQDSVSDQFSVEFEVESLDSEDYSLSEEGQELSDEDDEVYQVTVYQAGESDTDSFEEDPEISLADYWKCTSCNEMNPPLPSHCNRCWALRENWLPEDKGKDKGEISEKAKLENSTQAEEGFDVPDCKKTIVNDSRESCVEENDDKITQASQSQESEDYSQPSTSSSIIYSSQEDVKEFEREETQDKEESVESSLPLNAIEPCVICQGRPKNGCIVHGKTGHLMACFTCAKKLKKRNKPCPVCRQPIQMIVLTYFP
Mdm2 MdmX conf: confirmation of human Mdm2/MdmX interaction inhibitors; shares compounds with Mdm2 MdmX PPI; Mdm2-MdmX binding, luminescent assay; inhibition, % at 8 µM; actives 55% (n = 10,000); in the data active means inhibition above about 40%
Full FLuc ctr: counter-screen for Mdm2/MdmX inhibitors: full-length luciferase | shares compounds with Mdm2 MdmX PPI | SaOS-2 full-length luciferase counterscreen, luminescence | inhibition, % at 8 µM | actives 77% (n = 6,200) | AID 504607;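 active means mean inhibition at 8 µM reaching about 37%, which flags the compound as non-specific, limit read from the data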;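 further: p53-null SaOS-2 cells with luciferase driven by a doxycycline-inducible promoter; compound on cells about two nights before reading with doxycycline added after day one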
Hits are given with their value; . = inactive; ? = inconclusive; / = no result shown. Sampled rows, rich in hits. Any-hit rate of the full collection: about 5.3%.

SMILES | NLRP3 yeast inh | CSC inhib | T cruzi repl | Beta apoptosis | Calb FLC | Mdm2 MdmX PPI | Mdm2 MdmX conf | Full FLuc ctr
Cc1nn(-c2ccccc2)c(Cl)c1/C=N/NC(N)=O | . | . | . | . | . | . | / | /
Cc1cc(C(=O)Nc2ccc(Cl)cc2)c2ccccc2n1 | . | . | . | . | . | . | / | /
Cc1ccc2oc(Nc3nc(-c4ccccc4)cc(=O)[nH]3)nc2c1 | . | / | 74.8 | / | . | 96.7 | . | /
Cc1ccc(NC(=O)c2nc[nH]c2C(=O)NCCCCCCNC(=O)c2[nH]cnc2C(=O)Nc2ccc(C)cc2)cc1 | . | / | / | . | / | 69.7 | . | /
COc1ccc(CCNC(=O)C(=O)NCC2CCCN2S(=O)(=O)c2ccccc2)cc1OC (centres undefined) | . | . | . | . | . | 51.8 | . | /
Cc1ccc(CSCC(=O)N(C)CC(=O)Nc2ccccc2Cl)cc1 | . | . | . | . | . | . | / | /
C/C(=N\NC(=O)c1nnn(-c2nonc2N)c1CN1CCc2ccccc21)c1ccccc1O | . | 91 | . | 92 | . | 69 | 67 | .
COc1cc(OC)cc(C(=O)Nc2ccc3c(c2)CCCN3C(=O)c2cccs2)c1 | . | . | . | . | . | 78 | 60 | 86
Cc1cccc(CN2CCN(C(=O)c3cccc4ccccc34)CC2)c1 | . | . | . | . | . | . | / | /
CCCC1(c2ccccc2)NC(=O)N(CC(=O)Nc2sc(-c3ccccc3)cc2C(=O)OCC)C1=O (centres undefined) | . | . | . | . | . | 77 | 55 | 53
Oc1ccc(CN2CCN(c3ccccc3)CC2)c2cccnc12 | . | . | 64 | . | . | 78 | 65 | 67
COc1ccc(NC(=O)CN(C)C(=O)/C=C/c2ccc(OCc3ccccc3)cc2)cc1 | . | / | . | . | . | 52 | . | /
CCOc1ccc(Nc2nnc(SCc3nc4ccccc4c(=O)[nH]3)s2)cc1 | . | . | . | . | . | 63 | . | /
Cc1ccc(S(=O)(=O)NNC(=O)c2ccc3ccccc3n2)cc1 | . | . | . | . | . | . | / | /
CC1CCN(CCCNC(=O)c2ccc3c(Cl)c4c(nc3c2)CCCC4)CC1 | . | . | . | . | . | 79 | 68 | .
CN(C)CCN(C(=O)/C=C/c1cccs1)c1nc2ccc(F)cc2s1 | . | . | . | . | . | 59 | 43 | 56
N#Cc1c(NC(=O)CCC(=O)O)sc2c1CCCC2 | . | . | . | . | . | . | / | /
Cc1cc(Br)cc2c(C(=O)NCC3CCCO3)cc(-c3cccs3)nc12 (centres undefined) | . | . | . | . | . | 55.9 | . | /
COc1ccc(-c2cc(C(F)F)n3ncc(C(=O)N4CCc5ccccc54)c3n2)cc1 | . | . | . | . | . | 66.6 | 55.7 | 72.5
CCc1nc(N2CCN(C(C)=O)CC2)c2c3c(sc2n1)CC(C(C)(C)C)CC3 (centres undefined) | . | . | . | 118 | . | 72 | . | 63
Cc1nc(-n2[nH]c3c(c2=O)CCCC3)[nH]c(=O)c1Cc1ccccc1 | . | . | 69.4 | . | 89.3 | 58.1 | 64.2 | .
Cc1ccc(S(=O)(=O)CCC(=O)Nc2nnc(-c3ccc(F)cc3)o2)cc1 | . | . | . | . | . | . | / | /
COc1ccc(Cl)cc1NC(=O)COc1ccc(S(=O)(=O)N2CCOCC2)cc1C | . | . | . | . | . | 68 | . | /
CCOCCCNC(=S)N1CCC(C(=O)c2ccc(C)cc2)CC1 | . | . | . | / | . | . | / | /
CCn1cc([N+](=O)[O-])c(C(=O)Nc2ccc(Br)cn2)n1 | . | / | . | . | . | . | / | /
SMILES | NLRP3 yeast inh | CSC inhib | T cruzi repl | Beta apoptosis | Calb FLC | Mdm2 MdmX PPI | Mdm2 MdmX conf | Full FLuc ctr
Cc1ccc(C(C)C)c(OCCNCCc2ccccc2)c1 | . | . | . | . | . | 51 | . | /
COc1ccc(C[C@H]2CN3C(=NC[C@@H]3Cc3ccc(O)cc3)N2CCNC(=O)c2ccc(C)c(Br)c2)cc1 | . | . | . | . | . | 53 | . | /
CCN(C[C@H]1N[C@@](CC)(C(=O)OC)[C@H]2C(=O)N(C)C(=O)[C@@H]12)C(=O)Nc1ccc(Cl)cc1 | . | / | / | / | / | . | / | /
CCOC(=O)c1c(CSC(=N)N)n(-c2ccc(C)cc2)c2cc(Br)c(OC(C)=O)cc12 | . | 114 | . | . | . | 92 | . | /
COc1ccc(OC)c2[nH]c(C(=O)N/N=C/c3ccccc3O)cc12 | . | . | . | 96.3 | 89.5 | 81.6 | 71.4 | .
Nc1c(S(=O)(=O)c2cccc(Cl)c2)c2nc3ccccc3nc2n1/N=C/c1ccc(O)c(O)c1 | . | . | 62 | . | 85 | 84 | . | /
O=C1/C(=C/c2ccccc2)Nc2ccccc21 | . | . | . | . | . | . | / | /
O=c1oc2cc(Oc3c([N+](=O)[O-])cc(C(F)(F)F)cc3[N+](=O)[O-])ccc2c2c1CCCC2 | . | . | . | / | . | 67 | . | /
CCOc1ccccc1-n1c(N)c(C(N)=O)sc1=S | . | . | . | . | . | . | / | /
CCOC(=O)c1c(-c2ccc(F)cc2)csc1NC(=O)CCN1CCOCC1 | . | . | . | . | . | . | / | /
CCOc1ccccc1NC(=O)Nc1ccsc1C(=O)OC | . | . | . | . | . | . | / | /
Cc1cc2ccccn2c1C(=O)c1ccc(Cl)c([N+](=O)[O-])c1 | . | . | . | . | . | . | / | /
COc1ccccc1Nc1nnc(SCC(=O)NC(=O)Nc2ccc3c(c2)OCCO3)s1 | . | . | . | . | . | 67.7 | 57.5 | 44.1
CCn1cc(C(=O)NC(C)C23CC4CC(CC(C4)C2)C3)cn1 (centres undefined) | . | . | . | . | . | . | / | /
CCn1c(NC(C)=O)nc2ccccc21 | . | . | . | . | . | . | / | /
O=C(CCCN1C(=O)c2ccccc2C1=O)NCc1cccnc1 | . | . | . | . | . | . | / | /
CCOC(=O)N1CCN(S(=O)(=O)c2ccc(C(=O)Nc3sc4c(c3C(=O)OC)CCN(C)C4)cc2)CC1 | . | . | . | / | . | 100.4 | . | /
CCCOc1ccc(-c2nc(C#N)c(NCCCn3ccnc3)o2)cc1 | . | . | . | . | . | . | / | /
CCCC(=O)NC(c1ccc(OC)c(OC)c1)c1c(O)ccc2ccccc12 (centres undefined) | . | . | . | . | . | . | / | /
CC(Oc1cc2oc(=O)c3c(c2cc1Cl)CCC3)C(=O)NCCCn1ccnc1 (centres undefined) | . | . | . | / | . | . | / | /
COc1cc(-c2ccc3oc(-c4ccsc4)cc(=O)c3c2)cc(OC)c1OC | . | . | / | . | / | 73 | . | /
COCCn1nnnc1C(C(C)C)N(Cc1cccnc1)Cc1ccccc1Cl (centres undefined) | . | . | . | . | . | 65 | . | /
